Consider four compounds from ChEMBL document CHEMBL3045515, “Insecticidal benzoylphenylurea-S-carbamate: a new propesticide with two effects of both benzoylphenylureas and carbamates” (2007).

Common to all, as to format: functional
The test system of test [1] is Mythimna separata. Put plainly: (§1) Larvicidal activity against Mythimna separata (Oriental armyworm) in compound treated corn leaves at […] at 25 +/- 1 degC measured after 4 days.
The test system of test [2] is Mythimna separata. The experiment in a line: Larvicidal activity against Mythimna separata (Oriental armyworm) in compound treated corn leaves at 1 mg/L at 25 +/- 1 degC measured after 4 days. An outline of the steps:
(§2)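 Foliar-application assay on laboratory-reared Oriental armyworm (Mythimna (Pseudaletia) separata), run at 25 ± 1 °C. Larvae were scored dead or alive, and mortality was corrected by Abbott's formula on a 0–100% scale, where 0 = no activity and 100 = total kill. Bioassays were repeated as statistics required.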

Test [3] concerns Mythimna separata. Put plainly: Larvicidal activity against Mythimna separata (Oriental armyworm) in compound treated corn leaves at 10 mg/L at 25 +/- 1 degC measured after 4 days.
The test system of test [4] is Mythimna separata. Put plainly: Larvicidal activity against Mythimna separata (Oriental armyworm) in compound treated corn leaves at 25 mg/L at 25 +/- 1 degC measured after 4 days.
Test [5] relates to Mythimna separata. The experiment in a line: Larvicidal activity against Mythimna separata (Oriental armyworm) in compound treated corn leaves at 50 mg/L at 25 +/- 1 degC measured after 4 days. Summed up:
as §2

The test system of test [6] is Mythimna separata. The experiment in a line: Larvicidal activity against Mythimna separata (Oriental armyworm) in compound treated corn leaves at 5 mg/L at 25 +/- 1 degC measured after 4 days.
Test [7] has as its system Mythimna separata. Put plainly: Larvicidal activity against Mythimna separata (Oriental armyworm) in compound treated corn leaves at 100 mg/L at 25 +/- 1 degC measured after 4 days.
In test [8] the test system is Mythimna separata. The test is described as §1. The source holds these as a separate data set.
Test [9] has as its system Mythimna separata. The experiment in a line: Larvicidal activity against Mythimna separata (Oriental armyworm ) in compound treated corn leaves at 0.5 mg/L at 25 +/- 1 degC measured after 4 days. Summed up:
as §2

Each structure is given as a SMILES string.

With `O=C(NC(=O)c1ccccc1Cl)Nc1ccc(OC(F)(F)F)cc1` [TRIFLUMURON], the Activity in the test on Mythimna separata [1] is 20%; with Mythimna separata [2] it was 95%; with Mythimna separata [3] it was 100%; in the test with Mythimna separata [4], 100%; in the test with Mythimna separata [5] it was 100%; with Mythimna separata [6], 100%. In addition, the Activity amounted to 0% in the test with Mythimna separata [7], 100% in the test with Mythimna separata [8] and 40% with Mythimna separata [9].

For the compound `Cc1cccc(OC(=O)N(C)SN(C(=O)NC(=O)c2c(F)cccc2F)c2ccc(C(F)(F)F)cc2)c1` [Penfluron-S-MTMC], the Activity in the test on Mythimna separata [1] came out at 15%; in the test on Mythimna separata [2] it was 100%; in the test with Mythimna separata [3] it was 100%; with Mythimna separata [4] it was 100%; with Mythimna separata [5] it was 100%; in the test on Mythimna separata [6] it was 100%. Also, the Activity in the test on Mythimna separata [8] is reported as 100%; in the test with Mythimna separata [9], 95%.

In the case of `CNC(=O)ON=C(C)SC` [METHOMYL], the Activity is on record as 100% with Mythimna separata [3], 62% in the test with Mythimna separata [6], 100% in the test on Mythimna separata [7] and 0% in the test on Mythimna separata [8].

`O=C(NC(=O)c1c(F)cccc1F)Nc1ccc(Cl)cc1` [DIFLUBENZURON]: the Activity stood at 45% with Mythimna separata [1]; 100% with Mythimna separata [2]; 100% with Mythimna separata [3]; 100% with Mythimna separata [4]; 100% in the test with Mythimna separata [5]; 100% with Mythimna separata [6]. In addition, the figures for the Activity in the test on Mythimna separata [7], in the test with Mythimna separata [8] and with Mythimna separata [9] were 0%, 100% and 100%, respectively.
